IC50 data for twelve compounds are collected here from ChEMBL document CHEMBL1156715, “Synthesis of new 3-pyridinecarboxylates of potential vasodilation properties” (Eur J Med Chem, 2008).

Structures are written as SMILES.

In the assay the test system is Aorta. As to the kind of experiment: Vasodilation activity in Wistar rat thoracic aorta assessed as reduction of norepinephrine hydrochloride-induced contracture after 2 hrs. It counts as functional, tissue-based. Put shortly:
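Endothelium-denuded aortic preparations (functional endothelium removed, confirmed by <10% acetylcholine relaxation of pre-contracted aorta) equilibrated 2 h under 2 g resting tension. Contraction to norepinephrine hydrochloride (3 × 10^-7 to 3 × 10^-3 M) recorded isometrically before and after increasing test concentrations. DMSO stock 50 mg/ml; DMSO-only controls. IC50 = concentration giving 50% reduction of maximal norepinephrine contracture.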
Take `CCOC(=O)c1c(-c2ccc(F)cc2)cc(-c2ccccc2)nc1N`: the concentration for half-maximal inhibition (IC50) came to 335 µM.

`CCOC(=O)c1c(-c2ccc(C)cc2)cc(-c2ccccc2)nc1N1CCCCC1`: the half-inhibitory concentration (IC50) turned out to be 175 µM.

`CCOC(=O)c1c(-c2ccc(F)cc2)cc(-c2ccccc2)nc1Nc1ccccc1`: the IC50 is 367 µM.

With `CCOC(=O)c1c(-c2ccc(C)cc2)cc(-c2ccccc2)nc1N1CCOCC1`, the half-inhibitory concentration (IC50) turned out to be 340 µM.

With `CCOC(=O)c1c(-c2ccc(C)cc2)cc(-c2ccccc2)nc1N1CCN(c2nc(-c3ccccc3)cc(-c3ccc(C)cc3)c2C(=O)OCC)CC1`, the 50% inhibitory concentration (IC50) is 229 µM.

As for `CCOC(=O)c1c(-c2ccc(F)cc2)cc(-c2ccccc2)nc1Nc1ccc(OC)cc1`, the IC50 was 254 µM.

Take `CCOC(=O)c1c(-c2ccc(F)cc2)cc(-c2ccccc2)nc1Nc1ccc(Cl)cc1`: the half-inhibitory concentration (IC50) is 715 µM.

Consider `CCOC(=O)c1c(-c2ccc(C)cc2)cc(-c2ccccc2)nc1Nc1ccc(Cl)cc1`, for which the IC50 came to 266 µM.

For `CCOC(=O)c1c(-c2ccc(C)cc2)cc(-c2ccccc2)nc1Nc1ccc(OC)cc1`, the concentration for half-maximal inhibition (IC50) is 233 µM.

As to `CCOC(=O)c1c(-c2ccc(C)cc2)cc(-c2ccccc2)nc1N`, the IC50 was found to be 327 µM.

In the case of `CCOC(=O)c1c(-c2ccc(F)cc2)cc(-c2ccccc2)nc1N1CCCCC1`, the IC50 is 346 µM.

As for `CCOC(=O)c1c(-c2ccc(F)cc2)cc(-c2ccccc2)nc1N1CCOCC1`, the IC50 worked out at 146 µM.
